Laboratory results reported in ChEMBL document CHEMBL3627702, “Navigating CYP1A Induction and Arylhydrocarbon Receptor Agonism in Drug Discovery. A Case History with S1P1 Agonists” (J Med Chem, 2015).

Legend:
CYP1A2 [1] = test: Induction of CYP1A2 mRNA expression in Sprague-Dawley rat hepatic microsomes at 22 mg/kg, po QD for 4 days relative to control; format: ADME, organism-based, Liver; conditions: read-out: FC
Rattus norvegicus [2] = test: Dose normalized AUC in Sprague-Dawley rat at 22 mg/kg, po QD measured on day 4; format: ADME, organism-based; conditions: in vivo
Summary of the method: (§1)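 Male CD rats (226−325 g), n = 3, given the compound once daily by oral gavage for 4 days. Vehicle was 1% (w/v) methylcellulose aq suspension at 3−6 mg/mL, dosed at 5 mL/kg (target 15−30 mg/kg). Tail vein blood was taken on days 1 and 4 up to 24 h postdose. Blood was diluted 1:1 with water, extracted by acetonitrile protein precipitation and analysed by LC−MS/MS against calibration standards in diluted blood.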

[3] = Lipophilicity, log D of the compound at pH 7.4; format: physicochemical; conditions: buffer
CYP1A1 [4] = test: Induction of CYP1A1 mRNA expression in Sprague-Dawley rat hepatic microsomes at 22 mg/kg, po QD for 4 days relative to control; format: ADME, organism-based, Liver; conditions: read-out: FC
Summary of the method: (§2)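 Male CD rats (226–325 g, n = 3) were dosed by oral gavage once daily for 4 days as a 1% w/v aqueous methylcellulose suspension (3–6 mg/mL, 5 mL/kg). At the end of the study, a left lateral liver lobe section was placed in RNALater and homogenised in TRIzol. RNA was purified, DNase-treated and converted to cDNA, and Cyp1a1 was read on low-density TaqMan arrays.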

[5] = Cmax in Sprague-Dawley rat at 22 mg/kg, po QD measured on day 1; format: ADME, organism-based; set-up: dose 22 mg/kg, route oral; conditions: in vivo; summary of the method: as §1
[6] = AUC in Sprague-Dawley rat at 22 mg/kg, po QD measured on day 1; format: ADME, organism-based; conditions: in vivo; summary of the method: as §1
[7] = AUC in Sprague-Dawley rat at 22 mg/kg, po QD measured on day 4; format: ADME, organism-based; conditions: in vivo; summary of the method: as §1
[8] = Dissociation constant, pKa of the compound; format: physicochemical
[9] = Cmax in Sprague-Dawley rat at 22 mg/kg, po QD measured on day 4; format: ADME, organism-based; set-up: dose 22 mg/kg, route oral; conditions: in vivo; summary of the method: as §1
Rattus norvegicus [10] = test: Dose normalized AUC in Sprague-Dawley rat at 22 mg/kg, po QD measured on day 1; format: ADME, organism-based; conditions: in vivo; summary of the method: as §1
[11] = AUC in Sprague-Dawley rat at 17 mg/kg, po QD measured on day 4; format: ADME, organism-based; conditions: in vivo; summary of the method: as §1
Rattus norvegicus [12] = test: Dose normalized AUC in Sprague-Dawley rat at 17 mg/kg, po QD measured on day 4; format: ADME, organism-based; conditions: in vivo; summary of the method: as §1
CYP1A1 [13] = test: Induction of CYP1A1 mRNA expression in Sprague-Dawley rat hepatic microsomes at 17 mg/kg, po QD for 4 days relative to control; format: ADME, organism-based, Liver; conditions: read-out: FC; summary of the method: as §2
[14] = AUC in Sprague-Dawley rat at 17 mg/kg, po QD measured on day 1; format: ADME, organism-based; conditions: in vivo; summary of the method: as §1
CYP1A2 [15] = test: Induction of CYP1A2 mRNA expression in Sprague-Dawley rat hepatic microsomes at 17 mg/kg, po QD for 4 days relative to control; format: ADME, organism-based, Liver; conditions: read-out: FC
[16] = Cmax in Sprague-Dawley rat at 17 mg/kg, po QD measured on day 4; format: ADME, organism-based; set-up: dose 17 mg/kg, route oral; conditions: in vivo; summary of the method: as §1
[17] = Cmax in Sprague-Dawley rat at 17 mg/kg, po QD measured on day 1; format: ADME, organism-based; set-up: dose 17 mg/kg, route oral; conditions: in vivo; summary of the method: as §1
Rattus norvegicus [18] = test: Dose normalized AUC in Sprague-Dawley rat at 17 mg/kg, po QD measured on day 1; format: ADME, organism-based; conditions: in vivo; summary of the method: as §1

Row | fold induction at 96 h (CYP1A2 [1]) | AUC/dose (Rattus norvegicus [2]) [kg·min/L] | logD [3] | fold induction at 96 h (CYP1A1 [4]) | Cmax [5] [ng/mL] | AUC [6] [ng·h/mL] | AUC [7] [ng·h/mL] | pKa [8] | Cmax [9] [ng/mL] | AUC/dose (Rattus norvegicus [10]) [kg·min/L] | AUC [11] [ng·h/mL] | AUC/dose (Rattus norvegicus [12]) [kg·min/L] | fold induction at 96 h (CYP1A1 [13]) | AUC [14] [ng·h/mL] | fold induction at 96 h (CYP1A2 [15]) | Cmax [16] [ng/mL] | Cmax [17] [ng/mL] | AUC/dose (Rattus norvegicus [18]) [kg·min/L] | SMILES
1 | 3 | 79 | 2.84 | 7 | 2100 | 24300 | 28800 | 7.3 | 2730 | 66 |  |  |  |  |  |  |  |  | Cc1c(-c2noc(-c3cnc(OC(C)C)c(C#N)c3)n2)ccc2c1CCN(C(CO)CO)C2
2 |  |  | 2.15 |  |  |  |  |  |  |  | 16800 | 59 | 0.9 | 12900 | 2 | 2170 | 1610 | 46 | Cc1c(-c2noc(-c3ccc(OC(C)C)c(C#N)c3)n2)cnc2c1CCN(C(CO)CO)C2
